According to article PMC5561660 (Organic & biomolecular chemistry, 2017):
Like-named read-outs stand apart in the source and are kept apart here.

Assays:
human VAChT [1] = target: T1, human VAChT (Homo sapiens, UniProt Q16572); conditions: read-out: Ki VAChT, mean ± SEM, cited from earlier work
T1 sequence (Q16572 1-532): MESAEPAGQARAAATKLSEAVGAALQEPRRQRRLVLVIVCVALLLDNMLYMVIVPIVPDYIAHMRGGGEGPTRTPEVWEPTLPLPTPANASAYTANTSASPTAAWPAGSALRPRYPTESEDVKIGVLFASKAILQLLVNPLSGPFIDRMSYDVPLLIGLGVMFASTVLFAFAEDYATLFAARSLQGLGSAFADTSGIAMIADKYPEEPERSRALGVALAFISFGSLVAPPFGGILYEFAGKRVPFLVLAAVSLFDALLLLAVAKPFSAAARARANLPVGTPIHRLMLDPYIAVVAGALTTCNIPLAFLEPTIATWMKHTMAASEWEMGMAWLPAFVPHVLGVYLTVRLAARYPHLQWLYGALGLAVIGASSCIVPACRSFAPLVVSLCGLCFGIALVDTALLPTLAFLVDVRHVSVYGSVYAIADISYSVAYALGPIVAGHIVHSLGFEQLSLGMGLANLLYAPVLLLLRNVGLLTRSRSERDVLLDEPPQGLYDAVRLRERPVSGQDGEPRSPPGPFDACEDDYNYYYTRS

σ2 receptor [2] = target: T2, σ2 receptor (Rattus norvegicus, UniProt Q5U3Y7); conditions: read-out: Ki σ2, mean ± SEM, cited from earlier work
T2 sequence (Q5U3Y7 1-176): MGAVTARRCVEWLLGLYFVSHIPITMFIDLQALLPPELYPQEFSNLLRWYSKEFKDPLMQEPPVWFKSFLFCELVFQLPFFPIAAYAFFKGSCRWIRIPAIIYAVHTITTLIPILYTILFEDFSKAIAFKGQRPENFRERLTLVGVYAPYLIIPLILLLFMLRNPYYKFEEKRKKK

σ2 receptor [3] = conditions: selectivity ratio, cited from earlier work
σ1 receptor [4] = target: σ1 receptor (Cavia porcellus, UniProt Q60492); conditions: read-out: Ki σ1, mean ± SEM, cited from earlier work
σ1 receptor [5] = conditions: selectivity ratio, cited from earlier work
human VAChT [6] = target: T1, human VAChT; assay: VAChT competitive binding, displacement of
Outline: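 Postnuclear supernatant (200 µg) from PC12A123.7 cells expressing human VAChT, incubated with (−)-[3H]vesamicol and test compound (0.1–10,000 nM, 10-fold steps) in 110 mM potassium tartrate, 20 mM HEPES pH 7.4, 1 mM DTT, 0.02% sodium azide, 22 °C, 24 h. Duplicate filtration on PEI-coated GF/F filters, buffer washes, scintillation counting. Ki from rectangular hyperbola fit of averaged data; ≥2 independent assays.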

Sequence of σ1 receptor (Cavia porcellus, UniProt Q60492) (Q60492 whole entry): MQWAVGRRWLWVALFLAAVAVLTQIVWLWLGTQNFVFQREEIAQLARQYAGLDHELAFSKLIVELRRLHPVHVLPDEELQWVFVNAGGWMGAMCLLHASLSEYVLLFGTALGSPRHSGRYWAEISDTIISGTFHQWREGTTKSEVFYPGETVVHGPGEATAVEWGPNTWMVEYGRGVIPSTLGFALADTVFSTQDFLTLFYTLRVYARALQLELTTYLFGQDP

O=C(c1ccc(OCCF)cc1)C1CCN(C2Cc3ccccc3CC2O)CC1 (racemic) [(±)-5, (4-(2-fluoroethoxy)phenyl)(1-(3-hydroxy-1,2,3,4-tetrahydronaphthalen-2-yl)piperidin-4-yl)methanone]
Ki (human VAChT [1]; ref [20]): 38 ± 3.8 nM
Ki (σ2 receptor [2]; ref [20]): 1860 ± 140 nM
σ2/VAChT (σ2 receptor [3]; ref [20]): 49
Ki (σ1 receptor [4]; ref [20]): 2120 ± 50 nM
σ1/VAChT (σ1 receptor [5]; ref [20]): 56

O=C(c1ccc(OCCF)nc1)C1CCN(C2Cc3ccccc3CC2O)CC1 (racemic) [(±)-6, (6-(2-fluoroethoxy)pyridin-3-yl)(1-(3-hydroxy-1,2,3,4-tetrahydronaphthalen-2-yl)piperidin-4-yl)methanone]
Ki (human VAChT [1]; ref [23]): 1.74 ± 0.32 nM
Ki (σ2 receptor [2]; ref [23]): 1890 ± 240 nM
σ2/VAChT (σ2 receptor [3]; ref [23]): 1086
Ki (σ1 receptor [4]; ref [23]): 13.2 ± 0.2 nM
σ1/VAChT (σ1 receptor [5]; ref [23]): 8

O=C(c1ccc(NCCF)cc1)C1CCN(C2Cc3ccccc3CC2O)CC1 (racemic) [(±)-7, (4-((2-Fluoroethyl)amino)phenyl)(1-(3-hydroxy-1,2,3,4-tetrahydronaphthalen-2-yl)piperidin-4-yl)methanone]
Ki (human VAChT [6]): 2.68 ± 0.23 nM
